Data: ChEMBL document CHEMBL5154796, “Chemical synthesis and pharmacological properties of heparin pentasaccharide analogues” (Eur J Med Chem, 2022)
Active and inactive are the calls of the source. The rule behind the calls is not given here.

Assays:
[1] = AUC (0 to infinity) in Sprague-Dawley rat at 100 nmol/kg, sc; format: ADME; design: time infinity, dose 100 nmol/kg, route sc; details: in vivo; for AUC(0-inf): Sprague-Dawley, 100 nmol/kg
Method in brief: (§1)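 Plasma level read from anti-FXa activity against a standard curve built by spiking pooled rat platelet-poor plasma with graded compound. Noncompartmental analysis; n = 4-6, mean ± SEM.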

[2] = AUC (0 to 32 hrs) in Sprague-Dawley rat at 100 nmol/kg, sc measured after 32 hrs; format: ADME, organism-based; design: time 32 hrs, dose 100 nmol/kg, route sc; details: in vivo; method in brief: as §1
Plasma [3] = assay: Anticoagulant activity in human plasma assessed as prolongation of activated partial thromboplastin time by measuring concentration required to double APTT incubated for 3 mins by coagulometer analysis; format: functional; details: 0.05 h
Method in brief: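 Standard human plasma (45 µL) plus sample (5 µL), 2 min at 37 °C, then APTT reagent for 3 min, then CaCl2; clotting time read on a coagulometer. Clotting time versus concentration fitted linearly; EC2.0 is the concentration doubling clotting time. Run in duplicate.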

Plasma [4] = assay: Anticoagulant activity in human plasma assessed as prolongation of prothrombin time by measuring concentration required to double PT incubated for 3 mins by coagulometer analysis; format: functional; details: dose 128 µg/ml, 0.05 h
Plasma [5] = assay: Anticoagulant activity in human plasma assessed as prolongation of thrombin time by measuring concentration required to double TT incubated for 3 mins by coagulometer analysis; format: functional; details: 0.05 h
Coagulation factor X [6] = molecular target: T1, Coagulation factor X (Homo sapiens, UniProt P00742); assay: Inhibition of coagulation factor Xa (unknown origin) using chromogenic substrate incubated for 7 min in presence of antithrombin by absorbance based assay
T1 sequence (P00742 41-179 limits assumed): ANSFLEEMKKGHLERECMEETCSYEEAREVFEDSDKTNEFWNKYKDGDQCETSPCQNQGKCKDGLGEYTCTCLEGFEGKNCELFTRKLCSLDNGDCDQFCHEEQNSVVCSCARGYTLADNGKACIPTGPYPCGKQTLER
T1 sequence (P00742 235-488 limits assumed): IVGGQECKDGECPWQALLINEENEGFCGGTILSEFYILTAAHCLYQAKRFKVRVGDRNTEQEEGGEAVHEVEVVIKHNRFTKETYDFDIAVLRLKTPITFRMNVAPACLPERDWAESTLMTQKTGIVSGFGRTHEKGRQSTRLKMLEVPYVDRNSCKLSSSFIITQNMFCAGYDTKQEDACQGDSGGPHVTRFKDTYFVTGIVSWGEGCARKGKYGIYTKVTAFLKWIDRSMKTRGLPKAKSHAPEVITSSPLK

Coagulation factor X [7] = molecular target: T1, Coagulation factor X; assay: Inhibition of heparin binding to factor 10a using chromogenic substrate incubated for 7 min by absorbance based assay
Plasma [8] = assay: Anticoagulant activity in human platelet poor plasma assessed as inhibition of thrombin generation incubated for 3 mins by calibrated automated thrombogram analysis; format: functional, cell-free; details: 0.05 h
Method in brief: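 Thrombin generation triggered in human platelet-poor plasma by a phospholipid/tissue factor reagent, monitored by calibrated automated thrombogram with readings every 15 s. Total thrombin taken as area under the thrombin-time curve; IC50 from dose-response. Triplicate.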

[9] = Tmax in Sprague-Dawley rat at 100 nmol/kg, sc; format: ADME; details: in vivo; method in brief: as §1
[10] = Cmax in Sprague-Dawley rat at 100 nmol/kg, sc; format: ADME; design: dose 100 nmol/kg, route sc; details: in vivo; method in brief: as §1
[11] = Half life in Sprague-Dawley rat at 100 nmol/kg, sc; format: ADME; details: in vivo; method in brief: as §1
[12] = Volume of distribution in Sprague-Dawley rat at 100 nmol/kg, sc; format: ADME; details: in vivo; method in brief: as §1
Rattus norvegicus [13] = assay: Antithrombotic activity in Sprague-Dawley rat model of blood stasis-induced venous thrombosis assessed as inhibition of thrombosis rate at 100 nmol/kg, sc measured after 1 hr relative to control; format: functional
Method in brief: (§2)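 Male SD rats given 100 nmol/kg s.c.; at 1 or 3 h, anesthetized with 10% chloral hydrate ([…]). Vena cava loosely ligated, collaterals tied, 2% rabbit thromboplastin given i.v., stasis 20 s later and held 20 min. Thrombus removed, dried 24 h at 50 °C, weighed; inhibition versus saline group; n = 6, mean ± SEM.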

Rattus norvegicus [14] = assay: Antithrombotic activity in Sprague-Dawley rat model of blood stasis-induced venous thrombosis assessed as inhibition of thrombosis rate at 30 nmol/kg, sc measured after 2 hrs relative to control; format: functional
Method in brief: (§3)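 Stasis/thromboplastin vena cava model in male SD rats 2 h after s.c. dosing at 30, 100 or 300 nmol/kg. Thrombus dried 24 h at 50 °C and weighed, then expressed as % of mean thrombus mass in the saline group (100% = no inhibition); n = 8-10, mean ± SEM.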

Rattus norvegicus [15] = assay: Antithrombotic activity in Sprague-Dawley rat model of blood stasis-induced venous thrombosis assessed as inhibition of thrombosis rate at 100 nmol/kg, sc measured after 2 hrs relative to control; format: functional; method in brief: as §3
Rattus norvegicus [16] = assay: Antithrombotic activity in Sprague-Dawley rat model of blood stasis-induced venous thrombosis assessed as inhibition of thrombosis rate at 300 nmol/kg, sc measured after 2 hrs relative to control; format: functional; method in brief: as §3
Rattus norvegicus [17] = assay: Antithrombotic activity in Sprague-Dawley rat model of blood stasis-induced venous thrombosis assessed as inhibition of thrombosis rate at 100 nmol/kg, sc measured after 1 hr; format: functional, organism-based; method in brief: as §2
[18] = Clearance in Sprague-Dawley rat at 100 nmol/kg, sc; format: ADME; details: in vivo; method in brief: as §1
Rattus norvegicus [19] = assay: Antithrombotic activity in Sprague-Dawley rat model of blood stasis-induced venous thrombosis assessed as inhibition of thrombosis rate at 100 nmol/kg, sc measured after 3 hrs; format: functional, organism-based; method in brief: as §2
Mus musculus = assay: Antithrombotic activity in mouse model of tail-bleeding assessed as increase in blood loss at 2000 nmol/kg, sc; format: functional, organism-based
Method in brief: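 Mouse tail-cut bleeding: 2000 nmol/kg s.c., tail cut 1.5 h after dosing, blood loss measured in µL; normal saline negative control; n ≥ 6, mean ± SEM, one-way ANOVA.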

Compound | AUC(0-t) at 32 h [2] | IC50 (Coagulation factor X [6]) | IC50 (Coagulation factor X [7]) | IC50 (Plasma [8]) | Tmax [9] | Cmax [10] | half-life [11] | Vd [12] | AUC(0-inf) [1] | CL/F [18] | EC (Plasma [3]) | EC (Plasma [4]) | 2TT (Plasma [5]) | inhibition in vivo at 0.1 µmol/kg (Rattus norvegicus [13]) | inhibition in vivo at 0.03 µmol/kg (Rattus norvegicus [14]) | inhibition in vivo at 0.1 µmol/kg (Rattus norvegicus [15]) | inhibition in vivo at 0.3 µmol/kg (Rattus norvegicus [16]) | inhibition (Rattus norvegicus [17]) | inhibition (Rattus norvegicus [15]) | inhibition (Rattus norvegicus [19]) | other results
CO[C@H]1O[C@H](COS(=O)(=O)[O-])[C@@H](O[C@@H]2O[C@@H](C(=O)[O-])[C@@H](O[C@H]3O[C@H](COS(=O)(=O)[O-])[C@@H](O[C@@H]4O[C@H](C(=O)[O-])[C@@H](O[C@H]5O[C@H](COS(=O)(=O)[O-])[C@@H](O)[C@H](O)[C@H]5OS(=O)(=O)[O-])[C@H](OC)[C@H]4O)[C@H](OS(=O)(=O)[O-])[C@H]3OS(=O)(=O)[O-])[C@H](OC)[C@H]2OS(=O)(=O)[O-])[C@H](OS(=O)(=O)[O-])[C@H]1OS(=O)(=O)[O-].[Na+].[Na+].[Na+].[Na+].[Na+].[Na+].[Na+].[Na+].[Na+].[Na+].[Na+] | 17600 ng·h/mL | 141 nM | 725 nM | 12200 nM | 2 h | 2040 ng/mL | 6.1 h | 0.058 L/kg | – | – | 40.83 µM | >128 µg/mL | >128 µg/mL | 77.8% | < 15% | > 70% | 93.1% | – | – | – | AUC [1]: 19053.2 ng·h/mL
CO[C@H]1O[C@H](COS(=O)(=O)[O-])[C@@H](O[C@@H]2O[C@@H](C(=O)[O-])[C@@H](O[C@H]3O[C@H](COS(=O)(=O)[O-])[C@@H](O[C@@H]4O[C@H](C(=O)[O-])[C@@H](O[C@H]5O[C@H](COS(=O)(=O)[O-])[C@@H](O)[C@H](O)[C@H]5NS(=O)(=O)[O-])[C@H](O)[C@H]4O)[C@H](OS(=O)(=O)[O-])[C@H]3NS(=O)(=O)[O-])[C@H](O)[C@H]2OS(=O)(=O)[O-])[C@H](O)[C@H]1NS(=O)(=O)[O-].[Na+].[Na+].[Na+].[Na+].[Na+].[Na+].[Na+].[Na+].[Na+].[Na+] [FONDAPARINUX SODIUM] | 1070 ng·h/mL | 99.6 nM | 1910 nM | 14500 nM | 0.6 h | 519 ng/mL | 1.2 h | 0.097 L/kg | 1120 ng·h/mL | 3.98 mL/min/kg | 51.2 µM | >128 µg/mL | >128 µg/mL | 55.7% | < 15% | – | 59.3% | Active | Active | – | –

The next lines start with results.

AUC(0-t) at 32 h [2] | IC50 (Coagulation factor X [6]) | IC50 (Coagulation factor X [7]) | IC50 (Plasma [8]) | Tmax [9] | Cmax [10] | half-life [11] | Vd [12] | AUC(0-inf) [1] | CL/F [18] | Compound | EC (Plasma [3]) | EC (Plasma [4]) | 2TT (Plasma [5]) | inhibition in vivo at 0.1 µmol/kg (Rattus norvegicus [13]) | inhibition in vivo at 0.03 µmol/kg (Rattus norvegicus [14]) | inhibition in vivo at 0.1 µmol/kg (Rattus norvegicus [15]) | inhibition in vivo at 0.3 µmol/kg (Rattus norvegicus [16]) | inhibition (Rattus norvegicus [17]) | inhibition (Rattus norvegicus [15]) | inhibition (Rattus norvegicus [19]) | other results
14200 ng·h/mL | 108 nM | 788 nM | 12500 nM | 1.5 h | 2020 ng/mL | 6.2 h | 0.131 L/kg | 15500 ng·h/mL | 0.35 mL/min/kg | CO[C@H]1O[C@H](COS(=O)(=O)[O-])[C@@H](O[C@@H]2O[C@@H](C(=O)[O-])[C@@H](O[C@H]3O[C@H](COS(=O)(=O)[O-])[C@@H](O[C@@H]4O[C@H](C(=O)[O-])[C@@H](O[C@H]5O[C@H](COS(=O)(=O)[O-])[C@@H](O)[C@H](OC)[C@H]5OS(=O)(=O)[O-])[C@H](OC)[C@H]4O)[C@H](OS(=O)(=O)[O-])[C@H]3OS(=O)(=O)[O-])[C@H](OC)[C@H]2OS(=O)(=O)[O-])[C@H](OS(=O)(=O)[O-])[C@H]1OS(=O)(=O)[O-].[Na+].[Na+].[Na+].[Na+].[Na+].[Na+].[Na+].[Na+].[Na+].[Na+].[Na+] | 48.78 µM | >128 µg/mL | >128 µg/mL | 56.9% | 48.6% | > 70% | 89.5% | – | – | Active | –
6350 ng·h/mL | 94.7 nM | 779 nM | 12400 nM | 1 h | 1250 ng/mL | 4.8 h | 0.183 L/kg | 6750 ng·h/mL | 0.633 mL/min/kg | CO[C@H]1O[C@H](COS(=O)(=O)[O-])[C@@H](O[C@@H]2O[C@@H](C(=O)[O-])[C@@H](O[C@H]3O[C@H](COS(=O)(=O)[O-])[C@@H](O[C@@H]4O[C@H](C(=O)[O-])[C@@H](O[C@H]5O[C@H](COS(=O)(=O)[O-])[C@@H](O)[C@H](OS(=O)(=O)[O-])[C@H]5OS(=O)(=O)[O-])[C@H](OC)[C@H]4O)[C@H](OS(=O)(=O)[O-])[C@H]3OS(=O)(=O)[O-])[C@H](OC)[C@H]2OS(=O)(=O)[O-])[C@H](OS(=O)(=O)[O-])[C@H]1OS(=O)(=O)[O-].[Na+].[Na+].[Na+].[Na+].[Na+].[Na+].[Na+].[Na+].[Na+].[Na+].[Na+].[Na+] | 33.05 µM | >128 µg/mL | >128 µg/mL | – | 39.5% | – | – | Active | Active | – | inhibition (Rattus norvegicus [16]): Active
12800 ng·h/mL | 88.8 nM | 1130 nM | 14800 nM | 2 h | 1140 ng/mL | 15.1 h | 0.136 L/kg | 15100 ng·h/mL | 0.283 mL/min/kg | CO[C@H]1O[C@H](COS(=O)(=O)[O-])[C@@H](O[C@@H]2O[C@@H](C(=O)[O-])[C@@H](O[C@H]3O[C@H](COS(=O)(=O)[O-])[C@@H](O[C@@H]4O[C@H](C(=O)[O-])[C@@H](O[C@H]5O[C@H](COS(=O)(=O)[O-])[C@@H](OC)[C@H](OS(=O)(=O)[O-])[C@H]5OS(=O)(=O)[O-])[C@H](OC)[C@H]4OC(C)=O)[C@H](OS(=O)(=O)[O-])[C@H]3OS(=O)(=O)[O-])[C@H](OC)[C@H]2OS(=O)(=O)[O-])[C@H](OS(=O)(=O)[O-])[C@H]1OS(=O)(=O)[O-].[Na+].[Na+].[Na+].[Na+].[Na+].[Na+].[Na+].[Na+].[Na+].[Na+].[Na+].[Na+] | 32.47 µM | >128 µg/mL | >128 µg/mL | – | 33.2% | – | – | – | Active | Active | inhibition (Rattus norvegicus [16]): Active; Activity (Mus musculus): Active
